Measured values as given in paper PMC5338039 (Biochemistry, 2017).
“Also recorded” adds a separate entry of the source.

Tests used:
Type in all cases: cell-based
GPR55 Y3.32F = GPR55 Y3.32F (Homo sapiens, UniProt Q9Y2T6, Y101F); assay: SRE luciferase assay, Y3.32F mutant; conditions: Y3.32F
In short: (§1)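 HA-tagged human GPR55 (WT or sequence-confirmed site-directed mutant, pcDNA3) co-transfected by lipofection with pGL4.33 luc2P/SRE reporter into HEK293 cells; 60,000 cells/well, switched to 1% FBS/DMEM after 5 h, overnight. Agonist test compounds (10 mM DMSO stocks) added for 5 h in serum-free DMEM, 37°C. Cells lysed 10 min at room temperature, luciferin injected, luminescence read immediately (RLU). EC50 from sigmoidal nonlinear regression.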

GPR55 Y3.32L = GPR55 Y3.32L (Homo sapiens, UniProt Q9Y2T6, Y101L); assay: SRE luciferase assay, Y3.32L mutant; conditions: Y3.32L
In short: as §1

GPR55 F6.55A = GPR55 F6.55A (Homo sapiens, UniProt Q9Y2T6, F246A); assay: SRE luciferase assay, F6.55A mutant; conditions: F6.55A
In short: as §1

GPR55 F6.55L = GPR55 F6.55L (Homo sapiens, UniProt Q9Y2T6, F246L); assay: SRE luciferase assay, F6.55L mutant; conditions: F6.55L
In short: as §1

GPR55 Q6.58M = GPR55 Q6.58M (Homo sapiens, UniProt Q9Y2T6, Q249M); assay: SRE luciferase assay, Q6.58M mutant; conditions: Q6.58M
In short: as §1

GPR55 C(10)A = GPR55 C(10)A (Homo sapiens, UniProt Q9Y2T6, C10A); assay: SRE luciferase assay, C; conditions: C(10)A
In short: as §1

GPR55 H(170)F = GPR55 H(170)F (Homo sapiens, UniProt Q9Y2T6, H170F); assay: SRE luciferase assay, H; conditions: H(170)F
In short: as §1

GPR55 C(260)A = GPR55 C(260)A (Homo sapiens, UniProt Q9Y2T6, C260A); assay: SRE luciferase assay, C; conditions: C(260)A
In short: as §1

GPR55 Q7.36A = GPR55 Q7.36A (Homo sapiens, UniProt Q9Y2T6, Q271A); assay: SRE luciferase assay, Q7.36A mutant; conditions: Q7.36A
In short: as §1

GPR55 Q7.36N = GPR55 Q7.36N (Homo sapiens, UniProt Q9Y2T6, Q271N); assay: SRE luciferase assay, Q7.36N mutant; conditions: Q7.36N
In short: as §1

GPR55 M3.36A = GPR55 M3.36A (Homo sapiens, UniProt Q9Y2T6, M105A); assay: SRE luciferase assay, M3.36A mutant; conditions: M3.36A
In short: as §1

GPR55 F6.48A = GPR55 F6.48A (Homo sapiens, UniProt Q9Y2T6, F239A); assay: SRE luciferase assay, F6.48A mutant; conditions: F6.48A
In short: as §1

GPR55 K2.60A = GPR55 K2.60A (Homo sapiens, UniProt Q9Y2T6, K80A); assay: SRE luciferase assay, K2.60A mutant
In short: as §1

GPR55 E3.29A = GPR55 E3.29A (Homo sapiens, UniProt Q9Y2T6, E98A); assay: SRE luciferase assay, E3.29A mutant; conditions: E3.29A
In short: as §1

GPR55 E3.29L = GPR55 E3.29L (Homo sapiens, UniProt Q9Y2T6, E98L); assay: SRE luciferase assay, E3.29L mutant; conditions: E3.29L
In short: as §1

Chain of GPR55 F6.48A (Q9Y2T6 whole entry F239A): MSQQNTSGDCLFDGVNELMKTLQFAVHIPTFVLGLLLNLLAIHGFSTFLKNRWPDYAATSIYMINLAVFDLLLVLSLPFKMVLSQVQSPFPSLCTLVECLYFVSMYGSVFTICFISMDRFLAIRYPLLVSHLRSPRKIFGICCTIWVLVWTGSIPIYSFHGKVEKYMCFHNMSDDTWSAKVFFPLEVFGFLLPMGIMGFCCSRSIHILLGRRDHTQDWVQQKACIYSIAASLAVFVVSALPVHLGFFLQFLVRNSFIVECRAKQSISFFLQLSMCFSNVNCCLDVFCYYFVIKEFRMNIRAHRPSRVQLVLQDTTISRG
Chain of GPR55 M3.36A (Q9Y2T6 whole entry M105A): as the sequence (Q9Y2T6 whole entry F239A) above, with M105A, A239F counted along it
Chain of GPR55 Y3.32F (Q9Y2T6 whole entry Y101F): as the sequence (Q9Y2T6 whole entry F239A) above, with Y101F, A239F counted along it
Chain of GPR55 K2.60A (Q9Y2T6 whole entry K80A): as the sequence (Q9Y2T6 whole entry F239A) above, with K80A, A239F counted along it
Chain of GPR55 Q6.58M (Q9Y2T6 whole entry Q249M): as the sequence (Q9Y2T6 whole entry F239A) above, with A239F, Q249M counted along it
Chain of GPR55 Y3.32L (Q9Y2T6 whole entry Y101L): as the sequence (Q9Y2T6 whole entry F239A) above, with Y101L, A239F counted along it
Chain of GPR55 E3.29A (Q9Y2T6 whole entry E98A): as the sequence (Q9Y2T6 whole entry F239A) above, with E98A, A239F counted along it
Chain of GPR55 H(170)F (Q9Y2T6 whole entry H170F): as the sequence (Q9Y2T6 whole entry F239A) above, with H170F, A239F counted along it
Chain of GPR55 F6.55A (Q9Y2T6 whole entry F246A): as the sequence (Q9Y2T6 whole entry F239A) above, with A239F, F246A counted along it
Chain of GPR55 C(260)A (Q9Y2T6 whole entry C260A): as the sequence (Q9Y2T6 whole entry F239A) above, with A239F, C260A counted along it
Chain of GPR55 C(10)A (Q9Y2T6 whole entry C10A): as the sequence (Q9Y2T6 whole entry F239A) above, with C10A, A239F counted along it
Chain of GPR55 Q7.36A (Q9Y2T6 whole entry Q271A): as the sequence (Q9Y2T6 whole entry F239A) above, with A239F, Q271A counted along it
Chain of GPR55 Q7.36N (Q9Y2T6 whole entry Q271N): as the sequence (Q9Y2T6 whole entry F239A) above, with A239F, Q271N counted along it
Chain of GPR55 E3.29L (Q9Y2T6 whole entry E98L): as the sequence (Q9Y2T6 whole entry F239A) above, with E98L, A239F counted along it
Chain of GPR55 F6.55L (Q9Y2T6 whole entry F246L): as the sequence (Q9Y2T6 whole entry F239A) above, with A239F, F246L counted along it

Substance: l-α-lysophosphatidylinositol [LPI]
- SRE response compared with WT (in words) (GPR55 Y3.32F): right shifted curves; also recorded: reduced signaling
- SRE response compared with WT (in words) (GPR55 Y3.32L): right shifted curves; also recorded: reduced signaling
- SRE response compared with WT (in words) (GPR55 F6.55A): little to no effect
- SRE response compared with WT (in words) (GPR55 F6.55L): little to no effect
- SRE response compared with WT (in words) (GPR55 Q6.58M): little to no effect; also recorded: essentially no effect
- SRE response compared with WT (in words) (GPR55 C(10)A): right shifted curves
- SRE response compared with WT (in words) (GPR55 H(170)F): right shifted curves; also recorded: reduced signaling
- SRE response compared with WT (in words) (GPR55 C(260)A): right shifted curves
- SRE response compared with WT (in words) (GPR55 Q7.36A): little to no effect
- SRE response compared with WT (in words) (GPR55 Q7.36N): little to no effect
- SRE response compared with WT (in words) (GPR55 M3.36A): right shifted curves; also recorded: reduces LPI's ability to signal
- SRE response compared with WT (in words) (GPR55 F6.48A): right shifted curves; also recorded: reduces LPI's ability to signal
- SRE response compared with WT (in words) (GPR55 K2.60A): did not show any LPI-induced responses; also recorded: loss of function
- SRE response compared with WT (in words) (GPR55 E3.29A): slight response at high concentrations of LPI; also recorded: loss of function
- SRE response compared with WT (in words) (GPR55 E3.29L): slight response at high concentrations of LPI
